Measurements pooled from the literature.
Compare with care: the assays were run in different laboratories.
Target: Bone morphogenetic protein receptor type-2 (BMPR2, Homo sapiens, UniProt Q13873)
One construct used (Q13873 27-1038): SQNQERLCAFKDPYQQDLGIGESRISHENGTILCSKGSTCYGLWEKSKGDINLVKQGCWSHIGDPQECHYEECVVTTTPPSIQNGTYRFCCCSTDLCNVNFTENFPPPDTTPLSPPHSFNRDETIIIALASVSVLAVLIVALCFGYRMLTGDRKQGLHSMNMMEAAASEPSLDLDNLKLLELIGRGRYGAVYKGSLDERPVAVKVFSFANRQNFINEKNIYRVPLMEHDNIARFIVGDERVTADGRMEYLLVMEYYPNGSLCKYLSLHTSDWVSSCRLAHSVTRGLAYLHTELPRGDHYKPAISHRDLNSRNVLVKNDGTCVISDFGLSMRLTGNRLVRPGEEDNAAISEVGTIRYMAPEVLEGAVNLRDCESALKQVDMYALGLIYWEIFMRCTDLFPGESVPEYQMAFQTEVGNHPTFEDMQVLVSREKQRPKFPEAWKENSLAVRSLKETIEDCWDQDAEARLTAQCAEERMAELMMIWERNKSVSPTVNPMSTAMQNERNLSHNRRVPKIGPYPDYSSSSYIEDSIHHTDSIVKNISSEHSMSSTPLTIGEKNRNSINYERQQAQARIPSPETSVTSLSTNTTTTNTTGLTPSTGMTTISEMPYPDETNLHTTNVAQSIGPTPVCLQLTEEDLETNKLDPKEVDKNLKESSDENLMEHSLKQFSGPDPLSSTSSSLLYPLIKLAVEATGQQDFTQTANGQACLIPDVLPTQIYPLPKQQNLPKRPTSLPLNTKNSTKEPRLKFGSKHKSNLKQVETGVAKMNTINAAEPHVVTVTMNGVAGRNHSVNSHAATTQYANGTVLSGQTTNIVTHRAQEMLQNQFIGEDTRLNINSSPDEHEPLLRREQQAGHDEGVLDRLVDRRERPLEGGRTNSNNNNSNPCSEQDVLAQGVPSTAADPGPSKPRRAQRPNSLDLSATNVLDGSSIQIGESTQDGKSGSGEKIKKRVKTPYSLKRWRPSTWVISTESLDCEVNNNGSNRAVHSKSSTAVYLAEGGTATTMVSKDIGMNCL

Compound | assay | conditions | quantity | result
Cn1nc(C(F)(F)F)cc1-c1cnc(N2CCc3cc(S(=O)(=O)Nc4c(F)cc(Cl)cc4F)cc(N4CCCC4=O)c32)nc1 | cell-free assay, competition with immobilised ligand | 1 µM | remaining binding | 77%
COc1cc(Cl)c(C(=O)N[C@@H](CN[C@H]2CC[C@@H](N)CC2)Cc2ccc(C#N)cc2)cc1-c1ccc(CN[C@H](C)c2ccc(C)cc2)o1 | enzyme activity, inhibitor | 1 µM | remaining activity | 99%
O=C(Nc1cnn(-c2csc(C(=O)NC3COC3)c2)c1)Nc1ccccc1Cl | enzyme activity, inhibitor | 5 µM | remaining activity | 110%
O=C(CSc1nc2nccnc2c(=O)n1CCc1ccccc1)Nc1nccs1 | enzyme activity, inhibitor | 10 µM | inhibition | 17%
Nc1ncnc2occ(-c3ccc(NC(=O)Nc4cc(C(F)(F)F)ccc4F)cc3)c12 | cell-free assay | 20 µM | remaining signal | 60%
O=C(Nc1ccc(Oc2ccc(F)cc2)cc1)N1CCc2ncccc2[C@H]1c1ccc(F)cc1 | cell-free assay, competition with immobilised ligand | 1 µM | remaining binding | 96%
Cn1c2c(c3ccccc31)C(C#N)C(C)(C)NC2=O (stereo not shown) | thermal stability, DSF | 10 µM | ΔTm | 0.2 °C
Cn1cncc1C1=CN(c2ncnc3[nH]cnc23)CCS1 | enzyme activity, inhibitor, radiometric | 50 nM | inhibition | 21.3%
C[C@@]1(Cc2ccc(C#N)cc2)C(=O)N(c2cc(Cl)cc(Cl)c2)c2ncc(C(=O)NC3(c4nc(C5CCC5)no4)CC3)n21 | cell-free assay, competition with immobilised ligand | 1 µM | remaining binding | 100%
Cn1c2c(c3ccc(Cl)c(Cl)c31)C(C#N)C(C)(C)NC2=O (stereo not shown) | thermal stability, DSF | 10 µM | ΔTm | 1.4 °C
Cc1sc(C(=O)NC2COC2)cc1-n1cc(NC(=O)Nc2c(F)cccc2Cl)cn1 | enzyme activity, inhibitor | 10 µM | remaining activity | 84.5%
N#CC1c2c([nH]c3c(Cl)c(Cl)ccc23)C(=O)NC12CCCCC2 (racemic) | thermal stability, DSF | 10 µM | ΔTm | 0.7 °C
O=C(NCCCC1CCCCC1)c1ccc(CNC(=O)c2cnn(-c3ccccc3)c2C(F)(F)F)cc1 | cell-free assay, competition with immobilised ligand | 0.1 µM | remaining binding | 100%
